From ChEMBL document CHEMBL3763072, “Structure activity relationship studies on chemically non-reactive glycine sulfonamide inhibitors of diacylglycerol lipase” (Bioorg Med Chem, 2016)
Calls of active or inactive are those of the source. The rule behind the calls is not given here.

Assays:
[1] = biological target: T1, Pancreatic triacylglycerol lipase (Sus scrofa) (UniProt P00591); test: Inhibition of porcine pancreatic lipase at 30 uM
T1 sequence (whole entry): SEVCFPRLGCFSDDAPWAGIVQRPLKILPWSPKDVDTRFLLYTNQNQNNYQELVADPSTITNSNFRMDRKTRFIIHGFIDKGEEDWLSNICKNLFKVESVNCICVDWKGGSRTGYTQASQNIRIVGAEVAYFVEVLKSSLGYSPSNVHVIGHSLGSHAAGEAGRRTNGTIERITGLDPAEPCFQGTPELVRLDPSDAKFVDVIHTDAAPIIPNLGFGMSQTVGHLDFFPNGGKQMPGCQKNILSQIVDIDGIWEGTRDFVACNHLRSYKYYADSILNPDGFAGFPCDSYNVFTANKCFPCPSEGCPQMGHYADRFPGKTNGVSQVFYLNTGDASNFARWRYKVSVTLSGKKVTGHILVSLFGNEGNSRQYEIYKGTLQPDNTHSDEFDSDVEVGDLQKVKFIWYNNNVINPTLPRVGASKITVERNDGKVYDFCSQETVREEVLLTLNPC

[2] = biological target: T2, Diacylglycerol lipase-alpha (Homo sapiens, UniProt Q9Y4D2); test: Inhibition of full length human C-terminal HA-tagged DAGLalpha expressed in HEK293 cells using DAG as substrate assessed as reduction in intracellular 2-AG level incubated for 20 mins by LC-MS analysis; type: cell-based
T2 sequence (Q9Y4D2 whole entry): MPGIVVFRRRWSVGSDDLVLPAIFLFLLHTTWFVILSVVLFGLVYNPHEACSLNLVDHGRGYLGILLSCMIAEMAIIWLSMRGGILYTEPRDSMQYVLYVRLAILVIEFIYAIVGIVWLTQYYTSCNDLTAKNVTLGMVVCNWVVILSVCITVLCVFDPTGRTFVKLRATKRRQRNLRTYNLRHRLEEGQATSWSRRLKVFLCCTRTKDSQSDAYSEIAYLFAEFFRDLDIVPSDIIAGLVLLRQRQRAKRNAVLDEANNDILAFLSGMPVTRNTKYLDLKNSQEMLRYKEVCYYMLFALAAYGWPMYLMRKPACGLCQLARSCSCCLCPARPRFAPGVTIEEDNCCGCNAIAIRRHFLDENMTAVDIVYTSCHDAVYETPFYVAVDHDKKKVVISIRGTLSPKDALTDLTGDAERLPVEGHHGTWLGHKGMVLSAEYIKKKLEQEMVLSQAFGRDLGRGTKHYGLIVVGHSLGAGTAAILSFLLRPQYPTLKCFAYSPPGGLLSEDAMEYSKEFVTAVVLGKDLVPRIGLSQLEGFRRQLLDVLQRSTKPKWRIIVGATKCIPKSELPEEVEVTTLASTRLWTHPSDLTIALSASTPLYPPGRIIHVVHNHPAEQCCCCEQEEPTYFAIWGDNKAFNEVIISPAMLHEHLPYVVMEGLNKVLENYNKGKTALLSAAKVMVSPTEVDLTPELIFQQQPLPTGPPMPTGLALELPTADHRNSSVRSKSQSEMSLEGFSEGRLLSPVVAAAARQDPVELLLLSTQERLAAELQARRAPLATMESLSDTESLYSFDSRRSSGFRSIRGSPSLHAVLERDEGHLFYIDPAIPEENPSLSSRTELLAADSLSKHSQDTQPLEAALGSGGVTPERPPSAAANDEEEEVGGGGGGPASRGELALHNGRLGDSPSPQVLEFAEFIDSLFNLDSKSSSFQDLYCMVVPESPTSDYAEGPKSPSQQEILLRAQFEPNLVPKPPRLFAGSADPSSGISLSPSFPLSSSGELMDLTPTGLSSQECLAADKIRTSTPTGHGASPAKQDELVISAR

[3] = biological target: T2, Diacylglycerol lipase-alpha; test: Inhibition of full length human C-terminal HA-tagged DAGLalpha expressed in HEK293 cell membrane using DAG as substrate incubated for 20 mins by LC-MS analysis; type: cell-based
Procedure, shortened: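 Cell-free DAGL-α enzyme assay run at pH 6.5. IC50 values are reported, with replicate counts (n) given per value.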

[4] = biological target: T3, Monoglyceride lipase (Homo sapiens) (UniProt Q99685); test: Inhibition of MAGL (unknown origin) at 30 uM
T3 sequence (whole entry): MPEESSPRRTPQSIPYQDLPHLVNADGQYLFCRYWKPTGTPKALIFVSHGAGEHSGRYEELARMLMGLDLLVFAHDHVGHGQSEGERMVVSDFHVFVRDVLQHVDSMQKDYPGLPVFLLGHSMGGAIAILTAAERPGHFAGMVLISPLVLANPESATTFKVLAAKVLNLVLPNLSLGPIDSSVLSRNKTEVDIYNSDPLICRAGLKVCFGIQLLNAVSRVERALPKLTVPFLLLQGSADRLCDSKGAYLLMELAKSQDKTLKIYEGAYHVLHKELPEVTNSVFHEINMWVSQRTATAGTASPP

[5] = biological target: T4, Diacylglycerol lipase-alpha (Homo sapiens) (UniProt Q9Y4D2); test: Ratio of IC50 for full length human C-terminal HA-tagged DAGLalpha expressed in HEK293 cells assessed as reduction in intracellular 2-AG level to IC50 for full length human C-terminal HA-tagged DAGLalpha expressed in HEK293 cell membrane; type: cell-based
T4 sequence (whole entry): T2 sequence (Q9Y4D2 whole entry)

[6] = biological target: T5, Diacylglycerol lipase-beta (Homo sapiens, UniProt Q8NCG7); test: Inhibition of DAGLbeta (unknown origin)
T5 sequence (Q8NCG7 whole entry): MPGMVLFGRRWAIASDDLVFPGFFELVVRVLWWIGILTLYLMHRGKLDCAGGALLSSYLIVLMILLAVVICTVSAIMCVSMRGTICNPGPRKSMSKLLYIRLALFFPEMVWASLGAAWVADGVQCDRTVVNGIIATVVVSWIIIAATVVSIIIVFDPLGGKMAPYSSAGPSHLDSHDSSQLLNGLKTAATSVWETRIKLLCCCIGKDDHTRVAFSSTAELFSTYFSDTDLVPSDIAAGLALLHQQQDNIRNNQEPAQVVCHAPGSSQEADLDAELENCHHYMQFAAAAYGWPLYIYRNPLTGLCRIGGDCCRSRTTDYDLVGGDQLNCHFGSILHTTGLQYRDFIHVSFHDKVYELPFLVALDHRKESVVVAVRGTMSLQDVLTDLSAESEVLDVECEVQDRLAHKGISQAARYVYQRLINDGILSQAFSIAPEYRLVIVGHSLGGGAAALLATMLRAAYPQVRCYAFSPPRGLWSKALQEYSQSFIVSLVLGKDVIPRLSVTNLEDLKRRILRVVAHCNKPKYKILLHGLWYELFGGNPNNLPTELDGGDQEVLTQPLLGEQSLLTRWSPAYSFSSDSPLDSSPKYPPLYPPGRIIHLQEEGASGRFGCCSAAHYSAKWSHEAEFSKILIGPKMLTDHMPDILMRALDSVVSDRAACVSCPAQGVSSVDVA

[7] = test system: HEK293; test: Selectivity ratio of IC50 for full length human C-terminal HA-tagged DAGLalpha expressed in HEK293 cell membrane to IC50 for DAGLbeta (unknown origin); type: cell-based
[8] = Dissociation constant, pKa of compound at pH 2 to […] by spectrophotometric titration method; type: physicochemical
[9] = physchem; settings: octanol/phosphate buffer, pH 7.4

| inhibition [1] | IC50 [2] | IC50 [3] | inhibition [4] | Ratio IC50 [5] | IC50 [6] | pKa [8] | logD [9] | SMILES | Ratio IC50 [7] |
| --- | --- | --- | --- | --- | --- | --- | --- | --- | --- |
| inactive | 88 nM | 6 nM | inactive | 15 | 146 nM | – | – | O=C(O)CN(C1(c2ccc(-c3ccc(Cl)cc3Cl)cc2)CCC1)S(=O)(=O)c1ccc(OC(F)F)cc1 | 24 |
| – | – | 13500 nM | – | – | – | 2 | 0.5 | CC1(C)CCc2cc(S(=O)(=O)N(CC(=O)O)Cc3cccc4cccnc34)ccc2O1 | – |
| – | – | 18 nM | – | – | – | – | – | C[C@@H](c1ccc(-c2ccc(Cl)cc2Cl)cc1)N(CC(=O)O)S(=O)(=O)c1ccc(OC(F)F)cc1 | – |
